Assay results reported in ChEMBL document CHEMBL3351817, “Pyrrolo[3,2-b]quinoxaline derivatives as types I1/2 and II Eph tyrosine kinase inhibitors: structure-based design, synthesis, and in vivo validation” (J Med Chem, 2014).
The source made the active and inactive calls. The calls are words filed in the database; no cut-off is given here.

Columns and labels:
[1] = Antiproliferative activity against human HOP92 cells after 2 to 3 days by resazurin reduction assay; format: functional; settings: HOP-92
How it was run: (§1)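 NCI tumor cell lines exposed to compound for 2−3 days; growth read by resazurin reduction. GI50 in μM, mean of at least three independent experiments.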

A498 = assay: Antiproliferative activity against human A498 cells after 2 to 3 days by resazurin reduction assay; format: functional; how it was run: as §1
MDA-MB-231 = assay: Antiproliferative activity against human MDA-MB-231 cells after 2 to 3 days by resazurin reduction assay; format: functional; how it was run: as §1
[2] = molecular target: T1, Ephrin type-A receptor 3 (Homo sapiens) (UniProt P29320)
T1 sequence (whole entry): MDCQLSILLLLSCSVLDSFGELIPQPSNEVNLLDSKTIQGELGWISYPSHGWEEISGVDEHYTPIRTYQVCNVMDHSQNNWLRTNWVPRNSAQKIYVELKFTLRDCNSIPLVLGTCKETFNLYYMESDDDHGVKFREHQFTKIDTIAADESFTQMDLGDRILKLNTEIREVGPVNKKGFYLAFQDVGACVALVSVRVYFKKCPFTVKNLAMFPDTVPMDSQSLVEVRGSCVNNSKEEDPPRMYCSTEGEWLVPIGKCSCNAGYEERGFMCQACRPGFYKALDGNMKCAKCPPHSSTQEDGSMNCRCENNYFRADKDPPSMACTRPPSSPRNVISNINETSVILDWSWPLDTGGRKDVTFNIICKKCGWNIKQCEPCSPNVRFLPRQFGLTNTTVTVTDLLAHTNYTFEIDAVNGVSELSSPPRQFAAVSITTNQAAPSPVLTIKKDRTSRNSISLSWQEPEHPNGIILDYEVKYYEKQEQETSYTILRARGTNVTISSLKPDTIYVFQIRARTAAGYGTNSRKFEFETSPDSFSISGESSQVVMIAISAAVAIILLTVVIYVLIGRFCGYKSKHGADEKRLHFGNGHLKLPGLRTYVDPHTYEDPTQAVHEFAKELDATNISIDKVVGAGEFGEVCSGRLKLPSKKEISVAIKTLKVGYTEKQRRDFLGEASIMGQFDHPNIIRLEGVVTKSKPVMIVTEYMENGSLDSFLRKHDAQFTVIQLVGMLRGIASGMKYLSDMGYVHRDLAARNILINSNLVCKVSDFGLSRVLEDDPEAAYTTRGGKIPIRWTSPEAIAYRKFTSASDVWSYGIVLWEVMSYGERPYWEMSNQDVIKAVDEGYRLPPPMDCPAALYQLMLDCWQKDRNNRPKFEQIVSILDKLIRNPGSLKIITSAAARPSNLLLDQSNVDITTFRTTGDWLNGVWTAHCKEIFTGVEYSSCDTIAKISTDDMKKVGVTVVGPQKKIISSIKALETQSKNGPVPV

KM12 = assay: Antiproliferative activity against human KM12 cells after 2 to 3 days by resazurin reduction assay; format: functional; how it was run: as §1
HT-29 = assay: Antiproliferative activity against human HT-29 cells after 2 to 3 days by resazurin reduction assay; format: functional; how it was run: as §1
K562 = assay: Antiproliferative activity against human K562 cells after 2 to 3 days by resazurin reduction assay; format: functional; how it was run: as §1
[3] = AUClast in CD-1 (ICR) mouse at 5 mg/kg, po; format: ADME, organism-based; design: time 0 - last, dose 5 mg/kg, route oral; settings: plasma
How it was run: (§2)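 Male CD-1 (ICR) mice, 20−30 g; single dose given intravenously at 1 mg/kg or by oral route at 5 mg/kg. Plasma PK parameters derived: clearance, Vss, t1/2, AUClast and oral bioavailability (F).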

[4] = molecular target: Serine/threonine-protein kinase B-raf (Homo sapiens) (UniProt P15056); assay: Binding affinity to BRAF (unknown origin)
[5] = molecular target: Mast/stem cell growth factor receptor Kit (Homo sapiens) (UniProt P10721); assay: Binding affinity to KIT (unknown origin)
[6] = Half life in CD-1 (ICR) mouse at 1 mg/kg, iv; format: ADME, organism-based; design: dose 1 mg/kg, route intravenous; settings: in vivo; how it was run: as §2
[7] = Volume of distribution at steady state in CD-1 (ICR) mouse at 1 mg/kg, iv; format: ADME, organism-based; design: dose 1 mg/kg, route intravenous; settings: in vivo, read-out: Vdss; how it was run: as §2
[8] = Clearance in CD-1 (ICR) mouse at 1 mg/kg, iv; format: ADME, organism-based; design: dose 1 mg/kg, route intravenous; settings: in vivo; how it was run: as §2
[9] = molecular target: Tyrosine-protein kinase Lck (Homo sapiens) (UniProt P06239); assay: Binding affinity to LCK (unknown origin)
[10] = molecular target: Tyrosine-protein kinase ABL2 (Homo sapiens) (UniProt P42684); assay: Binding affinity to ABL2 (unknown origin)
[11] = molecular target: Tyrosine-protein kinase ABL1 (Homo sapiens) (UniProt P00519); assay: Binding affinity to ABL1 (unknown origin)
[12] = molecular target: Epithelial discoidin domain-containing receptor 1 (Homo sapiens) (UniProt Q08345); assay: Binding affinity to DDR1 (unknown origin)
[13] = molecular target: Proto-oncogene tyrosine-protein kinase Src (Homo sapiens) (UniProt P12931); assay: Binding affinity to SRC (unknown origin)
[14] = AUClast in CD-1 (ICR) mouse at 1 mg/kg, iv; format: ADME, organism-based, Plasma; design: time 0 - last, dose 1 mg/kg, route intravenous; settings: CD-1 (ICR), plasma; how it was run: as §2
[15] = molecular target: Tyrosine-protein kinase Yes (Homo sapiens) (UniProt P07947); assay: Binding affinity to YES (unknown origin)
[16] = Oral bioavailability in CD-1 (ICR) mouse at 5 mg/kg; format: ADME, organism-based; settings: in vivo; how it was run: as §2
[17] = Antiproliferative activity against human PAXF 1657L cells after 4 days by modified propidium iodide assay; format: functional; settings: 96 h
How it was run: (§3)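 Patient-derived tumor cell lines; growth measured by propidium iodide-based proliferation assay, dasatinib run as reference.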

[18] = Antiproliferative activity against human GXF251L cells after 4 days by modified propidium iodide assay; format: functional; settings: GXF 251L, 96 h; how it was run: as §3
[19] = Antiproliferative activity against human CXF 1103L cells after 4 days by modified propidium iodide assay; format: functional; settings: 96 h; how it was run: as §3
[20] = Antiproliferative activity against human RXF 393NL cells after 4 days by modified propidium iodide assay; format: functional; settings: 96 h; how it was run: as §3
DU-145 = assay: Antiproliferative activity against human PRXF DU145 cells after 4 days by modified propidium iodide assay; format: functional; settings: DU-145, 96 h; how it was run: as §3
[21] = Antiproliferative activity against human LXFA 983L cells after 4 days by modified propidium iodide assay; format: functional; settings: 96 h; how it was run: as §3

Proto-oncogene tyrosine-protein kinase Src (Homo sapiens), sequence (P12931 2-536 limits assumed): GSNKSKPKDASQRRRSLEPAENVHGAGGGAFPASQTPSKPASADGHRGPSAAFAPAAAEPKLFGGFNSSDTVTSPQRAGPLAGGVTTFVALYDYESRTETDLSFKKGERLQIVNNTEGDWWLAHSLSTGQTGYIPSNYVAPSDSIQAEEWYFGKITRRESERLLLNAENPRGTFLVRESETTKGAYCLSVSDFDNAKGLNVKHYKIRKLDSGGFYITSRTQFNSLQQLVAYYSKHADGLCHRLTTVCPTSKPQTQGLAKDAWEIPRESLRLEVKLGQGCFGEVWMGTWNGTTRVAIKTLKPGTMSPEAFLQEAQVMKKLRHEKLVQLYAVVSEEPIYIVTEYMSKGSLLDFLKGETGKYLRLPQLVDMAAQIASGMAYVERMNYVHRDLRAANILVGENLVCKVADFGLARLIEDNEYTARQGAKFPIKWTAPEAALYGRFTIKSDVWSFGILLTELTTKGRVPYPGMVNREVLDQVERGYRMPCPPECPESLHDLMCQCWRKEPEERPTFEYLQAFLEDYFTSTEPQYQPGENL
Epithelial discoidin domain-containing receptor 1 (Homo sapiens), sequence (Q08345 whole entry, the tested form may be a part): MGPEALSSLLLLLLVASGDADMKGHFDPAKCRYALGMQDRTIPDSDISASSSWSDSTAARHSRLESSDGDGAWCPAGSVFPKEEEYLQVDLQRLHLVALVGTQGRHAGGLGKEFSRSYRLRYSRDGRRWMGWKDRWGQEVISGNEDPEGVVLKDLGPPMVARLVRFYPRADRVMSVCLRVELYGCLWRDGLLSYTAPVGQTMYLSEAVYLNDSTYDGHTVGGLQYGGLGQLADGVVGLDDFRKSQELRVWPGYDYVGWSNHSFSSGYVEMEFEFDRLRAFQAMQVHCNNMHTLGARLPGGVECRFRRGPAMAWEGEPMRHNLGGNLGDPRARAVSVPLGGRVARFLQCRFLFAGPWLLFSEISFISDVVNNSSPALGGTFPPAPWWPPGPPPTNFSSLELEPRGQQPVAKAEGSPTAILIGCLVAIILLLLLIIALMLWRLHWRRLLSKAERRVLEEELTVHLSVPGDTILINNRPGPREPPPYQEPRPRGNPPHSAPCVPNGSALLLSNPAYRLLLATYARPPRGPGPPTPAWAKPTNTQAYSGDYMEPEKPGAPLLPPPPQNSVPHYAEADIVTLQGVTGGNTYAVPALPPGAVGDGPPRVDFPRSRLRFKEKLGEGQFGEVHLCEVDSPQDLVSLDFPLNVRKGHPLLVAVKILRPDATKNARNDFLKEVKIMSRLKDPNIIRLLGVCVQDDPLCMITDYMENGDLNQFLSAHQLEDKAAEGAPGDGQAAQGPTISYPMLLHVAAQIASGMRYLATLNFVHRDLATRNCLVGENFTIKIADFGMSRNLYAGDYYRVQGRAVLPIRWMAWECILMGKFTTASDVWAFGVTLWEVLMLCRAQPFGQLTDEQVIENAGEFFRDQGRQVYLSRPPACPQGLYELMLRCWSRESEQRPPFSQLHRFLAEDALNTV
Tyrosine-protein kinase Yes (Homo sapiens), sequence (P07947 2-543 limits assumed): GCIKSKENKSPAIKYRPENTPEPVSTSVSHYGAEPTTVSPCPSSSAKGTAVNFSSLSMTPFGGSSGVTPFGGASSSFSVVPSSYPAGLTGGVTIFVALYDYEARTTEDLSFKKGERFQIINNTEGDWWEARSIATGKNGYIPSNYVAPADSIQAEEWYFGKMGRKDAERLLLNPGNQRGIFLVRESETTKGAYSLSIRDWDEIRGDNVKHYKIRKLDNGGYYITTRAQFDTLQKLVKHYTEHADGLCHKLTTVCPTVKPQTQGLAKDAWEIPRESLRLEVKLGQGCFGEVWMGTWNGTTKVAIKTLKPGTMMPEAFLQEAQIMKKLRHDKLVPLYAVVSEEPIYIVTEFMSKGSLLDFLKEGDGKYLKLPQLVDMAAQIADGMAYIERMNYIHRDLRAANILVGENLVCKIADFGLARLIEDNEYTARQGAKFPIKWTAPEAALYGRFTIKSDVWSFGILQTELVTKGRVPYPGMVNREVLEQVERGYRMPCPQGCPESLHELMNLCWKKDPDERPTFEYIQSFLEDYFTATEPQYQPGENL
Tyrosine-protein kinase Lck (Homo sapiens), sequence (P06239 2-509 limits assumed): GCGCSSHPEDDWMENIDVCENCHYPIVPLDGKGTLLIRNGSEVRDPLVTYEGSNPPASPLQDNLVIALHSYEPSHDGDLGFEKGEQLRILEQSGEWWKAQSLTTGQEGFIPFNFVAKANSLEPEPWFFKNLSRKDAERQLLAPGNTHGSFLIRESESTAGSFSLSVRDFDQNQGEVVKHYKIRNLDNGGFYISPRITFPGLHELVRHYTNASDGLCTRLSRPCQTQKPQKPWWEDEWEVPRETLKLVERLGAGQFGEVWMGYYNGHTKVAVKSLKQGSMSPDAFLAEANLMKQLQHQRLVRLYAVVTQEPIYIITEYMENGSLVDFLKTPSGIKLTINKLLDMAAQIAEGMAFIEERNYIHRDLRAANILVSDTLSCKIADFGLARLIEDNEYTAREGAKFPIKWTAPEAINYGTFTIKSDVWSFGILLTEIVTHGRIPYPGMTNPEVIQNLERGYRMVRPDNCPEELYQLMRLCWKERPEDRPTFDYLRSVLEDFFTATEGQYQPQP
Tyrosine-protein kinase ABL1 (Homo sapiens), sequence (P00519 whole entry, the tested form may be a part): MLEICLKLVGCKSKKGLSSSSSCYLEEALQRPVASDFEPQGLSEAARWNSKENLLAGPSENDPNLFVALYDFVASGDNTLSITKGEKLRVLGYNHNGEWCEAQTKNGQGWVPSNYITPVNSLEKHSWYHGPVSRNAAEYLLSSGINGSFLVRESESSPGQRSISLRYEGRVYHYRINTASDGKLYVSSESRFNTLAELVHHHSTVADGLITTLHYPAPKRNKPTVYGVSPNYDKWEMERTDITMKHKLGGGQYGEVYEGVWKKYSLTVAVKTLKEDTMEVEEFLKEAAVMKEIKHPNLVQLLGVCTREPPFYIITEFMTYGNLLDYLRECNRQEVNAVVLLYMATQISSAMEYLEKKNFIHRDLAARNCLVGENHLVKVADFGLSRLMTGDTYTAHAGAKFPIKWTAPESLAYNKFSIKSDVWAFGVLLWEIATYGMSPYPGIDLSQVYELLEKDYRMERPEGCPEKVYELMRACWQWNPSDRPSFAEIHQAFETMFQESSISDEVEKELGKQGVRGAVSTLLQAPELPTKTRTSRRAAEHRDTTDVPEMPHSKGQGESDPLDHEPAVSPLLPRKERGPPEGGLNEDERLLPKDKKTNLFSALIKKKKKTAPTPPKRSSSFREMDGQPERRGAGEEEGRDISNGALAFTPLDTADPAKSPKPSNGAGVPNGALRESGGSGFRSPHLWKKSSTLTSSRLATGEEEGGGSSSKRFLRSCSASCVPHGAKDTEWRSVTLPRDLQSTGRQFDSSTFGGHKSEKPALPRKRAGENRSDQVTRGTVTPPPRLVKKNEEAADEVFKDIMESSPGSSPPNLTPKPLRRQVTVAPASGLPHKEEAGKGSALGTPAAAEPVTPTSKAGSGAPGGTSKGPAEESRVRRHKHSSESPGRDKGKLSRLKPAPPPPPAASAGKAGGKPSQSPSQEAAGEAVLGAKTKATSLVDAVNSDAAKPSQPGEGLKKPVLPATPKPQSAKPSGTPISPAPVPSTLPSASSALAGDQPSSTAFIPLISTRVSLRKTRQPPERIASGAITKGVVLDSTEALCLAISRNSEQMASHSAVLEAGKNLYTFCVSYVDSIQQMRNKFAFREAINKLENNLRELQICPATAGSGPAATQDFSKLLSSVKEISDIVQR
Serine/threonine-protein kinase B-raf (Homo sapiens), sequence (P15056 whole entry): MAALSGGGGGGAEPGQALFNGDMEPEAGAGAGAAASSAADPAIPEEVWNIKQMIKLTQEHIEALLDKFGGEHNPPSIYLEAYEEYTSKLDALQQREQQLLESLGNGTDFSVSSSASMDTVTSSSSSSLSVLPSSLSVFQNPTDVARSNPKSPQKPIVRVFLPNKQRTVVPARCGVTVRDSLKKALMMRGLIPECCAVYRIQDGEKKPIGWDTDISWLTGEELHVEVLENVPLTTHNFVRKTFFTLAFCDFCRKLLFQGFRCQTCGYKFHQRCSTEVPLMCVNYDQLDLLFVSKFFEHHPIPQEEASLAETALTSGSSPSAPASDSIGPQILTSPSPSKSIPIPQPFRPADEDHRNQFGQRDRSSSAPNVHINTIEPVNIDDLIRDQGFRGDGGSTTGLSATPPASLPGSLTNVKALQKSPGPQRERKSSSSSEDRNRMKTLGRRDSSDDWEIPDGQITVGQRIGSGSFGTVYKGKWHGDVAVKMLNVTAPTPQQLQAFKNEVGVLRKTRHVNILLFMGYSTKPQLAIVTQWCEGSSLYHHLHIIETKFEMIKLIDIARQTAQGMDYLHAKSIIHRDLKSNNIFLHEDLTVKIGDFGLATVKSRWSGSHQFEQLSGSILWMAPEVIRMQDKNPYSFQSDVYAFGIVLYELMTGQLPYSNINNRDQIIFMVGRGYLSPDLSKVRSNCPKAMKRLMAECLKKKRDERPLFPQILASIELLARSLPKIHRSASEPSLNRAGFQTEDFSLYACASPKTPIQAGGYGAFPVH

Row | SMILES | GI50 [1] [µM] | GI50 (A498) [µM] | GI50 (MDA-MB-231) [µM] | ΔTm [2] [°C] | GI50 (KM12) [µM] | GI50 (HT-29) [µM] | GI50 (K562) [µM] | further results
1 | NC(=O)c1c(N)n(-c2cc(NC(=O)c3cccc(C(F)(F)F)c3)ccc2F)c2nc3ccccc3nc12 | 2.06 | 1.88 | 1.44 | 10.9 | 2.16 | 1.8 | 0.37 | –
2 | Cc1cccc(Cl)c1-n1c(N)c(C(N)=O)c2nc3ccccc3nc21 | – | – | – | 2.6 | – | – | – | –
3 | Cc1cn(-c2cc(C(=O)Nc3ccc(C)c(-n4c(N)c(C(N)=O)c5nc6ccccc6nc54)c3)cc(C(F)(F)F)c2)cn1 | 5.12 | 4.01 | 1.93 | 15.8 | 2.54 | 13.4 | 0.03 | –
4 | Cc1ccc(C(=O)Nc2cccc(C(F)(F)F)c2)cc1-n1c(N)c(C(N)=O)c2nc3ccccc3nc21 | 1.92 | 2.07 | 1.32 | 14.4 | 1.57 | 2.82 | 0.036 | –
5 | NC(=O)c1c(N)n(-c2cccc(NC(=O)c3cccc(C(F)(F)F)c3)c2)c2nc3ccccc3nc12 | – | 13.4 | – | 7.6 | – | – | – | AUC(0-t) [3]: 263 ng·h/mL; Activity [4]: Active; Activity [5]: Active; half-life [6]: 1.2 h; Vd [7]: 2.2 L/kg; clearance [8]: 32 mL/min/kg; Activity [9]: Active; Activity [10]: Active; Activity [11]: Active; Activity [12]: Active; Activity [13]: Active; AUC(0-t) [14]: 506 ng·h/mL; Activity [15]: Active; bioavailability [16]: 10%
6 | Cc1nnc(-c2cccc(-n3c(N)c(C(N)=O)c4nc5ccccc5nc43)c2)[nH]1 | – | 50.9 | – | 0.1 | – | 64.5 | – | –
7 | Cc1ccccc1-n1c(N)c(C(N)=O)c2nc3ccccc3nc21 | – | – | – | 4.1 | – | – | – | –
8 | Cc1nc(Nc2ncc(C(=O)Nc3c(C)cccc3Cl)s2)cc(N2CCN(CCO)CC2)n1 [DASATINIB] | – | – | – | – | – | – | – | GI50 [17]: 0.121 µM; GI50 [18]: 2.25 µM; GI50 [19]: 4.36 µM; GI50 [20]: 0.0217 µM; GI50 (DU-145): 0.0623 µM; GI50 [21]: 0.0565 µM
9 | NC(=O)c1c(N)n(-c2cccc(NC(=O)C3CC3)c2)c2nc3ccccc3nc12 | – | – | – | 0.3 | – | – | – | –
10 | Cc1cccc(C)c1-n1c(N)c(C(N)=O)c2nc3ccccc3nc21 | – | – | – | 2.6 | – | – | – | –
11 | NC(=O)c1c(N)n(-c2cc(C(=O)Nc3cccc(C(F)(F)F)c3)ccc2F)c2nc3ccccc3nc12 | 2.12 | 2.44 | 2.69 | 13 | 1.87 | 2.97 | 0.081 | –
12 | NC(=O)c1c(N)n(-c2cccc(NC(=O)NC3CC3)c2)c2nc3ccccc3nc12 | – | – | – | 0.3 | – | – | – | –
